According to PubChem BioAssay AID624106 (Broad Institute, 2012):
Calls of active or inactive are those of the source.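 How the source made its calls: active means fitted curve reaches a 35% absorbance drop at both wavelengths in duplicate, with AC35 under 50 µM; inactive means the rest, including signal rising instead of falling.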

Tests used:
[1] = pyoverdine output of iron-starved P. aeruginosa PAK, dose response, PAK wild type, OD405, dry powder, set 2 (AID 624106); conditions: P. aeruginosa PAK + EDDHA, OD405 pyoverdine, 28 h; at 100 µM (top of the series)
Outline: (§1)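 System: WT P. aeruginosa PAK. Medium: succinate M9 medium, pH 7.0, with 2 µM EDDHA iron chelator. Doses: compound dose series, final 15 nM up to 100 µM. Schedule: 28 h exposure, 30 °C, humid.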

[2] = system: P. aeruginosa PAK + EDDHA, OD405 pyoverdine, 28 h; test: as above
Outline: as §1

Row | Compound | activity change, negative = inhibition [1] | AC35 [2]
1 | COCCOCCC(C#N)c1ccc(F)cc1 (centres undefined) | -8.85% (inactive) | 
2 | N#CC(c1ccc(Cl)cc1)c1cccc(C(F)(F)F)n1 (centres undefined) |  | 19.3 µM
3 | COCCC(C#N)c1ccc(F)cc1 (centres undefined) |  | > 100 µM (inactive)
4 | Clc1ccc(C(c2cccc(Cl)n2)c2nn[nH]n2)cc1 (centres undefined) | 11.9% (inactive) | 
5 | CN(C)CCCC(C#N)c1ccc(Cl)cc1 (centres undefined) | -3.43% (inactive) | 
6 | CCCCC(C#N)c1ccc(F)cc1 (centres undefined) | -5.09% (inactive) | 
7 | CN(C)CCCC(C#N)c1ccc(F)cc1 (centres undefined) | -12.9% (inactive) | 
8 | COCCNC(C#N)c1ccc(Cl)cc1 (centres undefined) | -12.1% (inactive) | 
9 | CCCCC(C#N)c1ccc(Cl)cn1 (centres undefined) | -7.7% (inactive) | 
10 | CCCCC(c1ccc(Cl)cc1)c1nn[nH]n1 (centres undefined) | -8.03% (inactive) | 
11 | CCCCC(C#N)c1ccc(Cl)cc1 (centres undefined) | -7.02% (inactive) | 
12 | N#Cc1cccc(C(C#N)c2ccc(F)cc2)n1 (centres undefined) |  | > 100 µM (inactive)
13 | COCCOCCC(C#N)c1ccc(Cl)cc1 (centres undefined) | -2.61% (inactive) | 
14 | N#CC(c1ccc(F)cc1)c1cccc(C(F)(F)F)n1 (centres undefined) |  | 45.4 µM
15 | N#CC(c1ccc(Cl)cc1)c1ccccn1 (centres undefined) |  | > 100 µM (inactive)
16 | N#CC1c2ccc(Cl)cc2CCc2cccnc21 (centres undefined) | -13.8% (inactive) | 
17 | N#CC(c1ccc(Cl)cc1)c1cccc(Cl)n1 (centres undefined) |  | 67 µM
18 | N#CC(c1ccc(C(F)(F)F)c(Cl)n1)c1ccccc1OC(F)(F)F (centres undefined) | -16% (inactive) | 
19 | N#CC(c1ccc(Cl)cc1)N1CCCC1 (centres undefined) |  | > 100 µM (inactive)
20 | N#CC(c1cccc(Cl)n1)c1ccc(Cl)cc1F (centres undefined) |  | 25.9 µM
21 | CCCCC(C#N)c1ccccn1 (centres undefined) | -4.26% (inactive) | 
22 | COCCC(C#N)c1ccc(Cl)cc1 (centres undefined) | -2.12% (inactive) | 
23 | CCCCC(C#N)c1ccc(F)cn1 (centres undefined) | -12.4% (inactive) | 
24 | N#CC(c1cccc(C(F)(F)F)n1)c1ccc(Cl)cc1F (centres undefined) |  | 18.8 µM
